In the library only some 2.1% were active in any assay of this set; here they are far more common.
Hck Nef HTS: human Hck-Nef kinase inhibition; P08631; Recombinant Hck-YEEI plus Nef, Z-Lyte FRET kinase assay; inhibition, % at 20 µM; hit rate 0.68% among 220,000;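 active means Hck-Nef kinase inhibition above about 50%, limit read from the data; inactive means inhibition below that limit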
Target sequence (P08631 whole entry, looked up): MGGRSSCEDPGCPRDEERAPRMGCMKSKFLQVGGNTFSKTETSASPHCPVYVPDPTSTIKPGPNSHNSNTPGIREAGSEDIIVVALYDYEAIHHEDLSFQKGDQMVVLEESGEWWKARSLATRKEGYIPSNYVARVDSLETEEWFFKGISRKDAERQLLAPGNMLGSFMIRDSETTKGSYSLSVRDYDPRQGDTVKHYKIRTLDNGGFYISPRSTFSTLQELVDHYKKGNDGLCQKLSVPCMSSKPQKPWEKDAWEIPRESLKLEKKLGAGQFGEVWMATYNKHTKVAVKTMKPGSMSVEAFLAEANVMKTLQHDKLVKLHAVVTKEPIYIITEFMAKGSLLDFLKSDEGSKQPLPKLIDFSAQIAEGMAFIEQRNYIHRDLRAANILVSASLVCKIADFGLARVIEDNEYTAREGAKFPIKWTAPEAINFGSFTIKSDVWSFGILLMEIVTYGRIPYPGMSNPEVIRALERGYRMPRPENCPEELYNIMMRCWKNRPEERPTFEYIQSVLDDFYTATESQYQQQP
p-CIP stab down: compounds decreasing mouse p/CIP protein stability | hit rate 0.01% among 290,000 | Q05BA5 | decrease of EGFP signal, % at 10 µM | F442A p/CIP-EGFP cells, EGFP fluorescence, 16 h | AID 1984;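 active means EGFP signal decrease of at least 30% at 10 µM or well 3 SD below plate mean, unless failing retest; inactive means the rest, including hits failing retest or dose response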
RanGTP-Imp inh: disruptors of Ran-importin-beta complex formation – biochemical, FRET, CFP-Ran, YFP-importin-beta, homogeneous, primary screen; cell-free CFP-Ran/YFP-importin-beta FRET ratio; AID 2216; inhibition, % (concentration not given with the values); hit rate 1.1% among 300,000;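 active means more than half of the replicate wells show a fall in the fluorescence ratio signal beyond about 16%, limit read from the data, passing the limit was not always enough; inconclusive means exactly half of the replicate wells pass the set limit; inactive means fewer than half of replicates pass the limit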
Runt-CBFb FRET: inhibitors of human RUNX1 Runt domain binding to CBFb | Q01196+Q13951 | Cerulean-Runt/Venus-CBFb FRET ratio 530/480, 1 h | inhibition, % at 20 µM | hit rate 0.46% among 220,000 | AID 1496;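 active means inhibition over about 50% at 20 µM in the single-dose screen, limit read from the data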
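Schedule: protein complex preformed 1 h, compound exposure 1 h, room temperature, dark; test system: Cerulean-labeled Runt domain protein; amount: 100 nM per protein; buffer or medium: Tris 50 mM pH 7.5, KCl, K2SO4, 0.01% BSA; read-out: loss of energy transfer signal; detection: FRET fluorescence; controls: 5 µM unlabeled CBFb as full-inhibition high control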
Pemphigus Ab inh: inhibitors of pemphigus antibody binding to human desmoglein-3 | DSG3-coupled beads, scFv-anti-DSG3-GFP binding, flow cytometry; stronger effect = lower value | P32926 | hit rate 0.48% among 310,000 | binding (percent of control), % at 10 µM;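 active means binding more than 3 SD below its plate's average and above zero; inconclusive means below that plate limit but binding exactly zero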
Runt-SMMHC FRET: blocks binding of human RUNX1 Runt domain to CBFb-SMMHC. Cerulean-Runt/Venus-CBFb-SMMHC FRET ratio 530/480, 1 h. hit rate 0.74% among 220,000. inhibition, % at 20 µM. Q01196+Q13951;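 active means mean inhibition across duplicate retests at 20 µM reaching about 50%, limit read from the data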;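 further: inhibitors lower the FRET ratio by blocking Runt binding to CBFb-SMMHC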
A number is an active result; 0 = inactive; ? = inconclusive; - = no result shown.

SMILES	Hck Nef HTS	p-CIP stab down	RanGTP-Imp inh	Runt-CBFb FRET	Pemphigus Ab inh	Runt-SMMHC FRET
CCCC1=C(C(=O)OCC)C(c2cccs2)C(C#N)=C(N)O1 (configuration not stated)	0	0	30	0	0	0
N=c1c(C(=O)NC2CCCC2)cc2c(=O)n3ccccc3nc2n1CCCN1CCOCC1	-	0	139.7	-	-	-
N#Cc1cc2cc3c(cc2nc1Cl)OCCO3	-	-	-	-	0	-
CC1(C)CC(=O)C=C(Nc2cccc(O)c2)C1	0	0	45	0	0	0
CCCCCCc1cc2cc(S(=O)(=O)c3ccc(C)cc3)c(=O)oc2cc1O	80	0	163	0	0	0
CCCN1CCc2c(sc(NC(=O)c3ccc(S(=O)(=O)N4CCN(C(=O)OCC)CC4)cc3)c2C(N)=O)C1	-	0	96.5	-	0	-
COc1ccccc1-n1c(SCc2cc(=O)oc3cc(O)ccc23)nc2ccccc2c1=O	0	0	0	0	0	69.7
COCCCn1c(=O)c2sccc2n(Cc2ccccc2)c1=O	-	0	0	-	0	-
O=C(Oc1ccc(C(=S)N2CCOCC2)cc1Br)c1cc(Cl)ccc1Cl	0	0	0	-	0	0
COC(=O)c1sccc1NC(=O)Nc1cccc(F)c1	0	0	0	0	0	0
CCOc1ccc(C2C(C#N)=C(N)SC(N)=C2C#N)cc1OC	0	0	26	0	-	0
O=C(CCC(=O)NNC(=O)COc1ccc(Br)cc1)NCc1ccccc1	0	0	0	0	1.9	0
COc1cccc(-c2ncc3ccccc3c2COC(=O)c2ccc(C(C)(C)C)cc2)c1	-	-	-	-	0	-
O=C(Cn1cnc2c(nnn2Cc2ccc(Cl)cc2)c1=O)c1ccccc1	0	0	0	0	62	0
CCCn1c(-c2ccc(OC)cc2)nc2c(=O)n(C)c(=O)[nH]c21	0	0	0	0	0	0
N#CC1=C(N)SC(N)=C(C#N)C1c1ccc(C(F)(F)F)cc1	0	0	24	0	-	0
Cc1ccsc1C1CC(=O)OC2=C1C(=O)CC(C)(C)C2 (configuration not stated)	0	0	0	0	-	0
CCCCCCc1cc2cc(S(=O)(=O)c3ccc(Cl)cc3)c(=O)oc2cc1O	110	0	166	0	0	81
CC1(C)CC(=O)C=C(Nc2ccc3c(c2)OCCO3)C1	0	0	26	0	0	0
CCOC(=O)c1c(NS(=O)(=O)c2cccc(OC)c2)sc2c1CCC2	0	0	0	0	0	69
Cc1ccc(-c2onc3ccc(C4(C)OCCO4)cc23)cc1	0	0	0	0	0	0
Cc1ccc(S(=O)(=O)N2CCN(Cc3ccccc3)CC2)s1	-	-	-	-	0	-
COc1cccc(CNC(=O)CCS(=O)(=O)c2ccc3c(c2)oc(=O)n3C)c1	-	0	0	-	-	-
C=CCNc1nc(-c2cccc(OC)c2O)nc2ccccc12	0	0	0	0	92	0
N#Cc1c(NC(=S)NC(=O)c2ccccc2)sc2c1CCN(CCc1ccccc1)C2	0	0	157	0	-	82
SMILES	Hck Nef HTS	p-CIP stab down	RanGTP-Imp inh	Runt-CBFb FRET	Pemphigus Ab inh	Runt-SMMHC FRET
COc1ccc(C(=O)Nc2ccc3oc(-c4cccnc4)nc3c2)cc1OC	0	0	0	0	0	0
NS(=O)(=O)c1ccc(CCNC(=O)c2ccc(-c3ccccc3)cc2)cc1	-	0	0	-	0	-
Cc1noc(C)c1CSCC(=O)Nc1cc(S(=O)(=O)N2CCOCC2)ccc1OCC(F)(F)F	-	-	0	-	76	-
CCOC(=O)C(C#N)=C1CCN(Cc2ccccc2)CC1	-	0	51	-	0	-
Cc1ccc2nc3c(cc(C(=O)NCC4CCCO4)c(=N)n3C3CCCC3)c(=O)n2c1 (configuration not stated)	-	0	194	-	0	-
CCOC(=O)N1CCN(S(=O)(=O)c2ccc(C(=O)Nc3sc4c(c3C(=O)OC)CCN(C)C4)cc2)CC1	-	0	0	-	0	-
CN1CCc2c(sc(NC(=O)c3ccc([N+](=O)[O-])o3)c2C(N)=O)C1	-	0	-	-	-	-
NC(=O)c1c(NC(=O)C2COc3ccccc3O2)sc2c1CCN(Cc1ccccc1)C2 (configuration not stated)	0	0	0	110	0	137
CCn1c(/C=C/c2ccccc2)nc2ccccc21	0	0	0	0	0	0
O=C(COC(=O)/C=C/c1ccc(Br)o1)Nc1ccc2[nH]c(=O)[nH]c2c1	-	-	0	-	57	-
CCc1nnc(NC(=O)c2sc3nc4c(cc3c2N)CCCCCC4)s1	0	0	0	0	0	61
CCOc1ccc(NC(=O)CSc2nnc(CNC(=O)c3cccs3)o2)cc1	-	0	0	-	0	-
O=C(CCN1C(=O)/C(=C/c2ccc(F)cc2)SC1=S)NNC(=O)c1cccnc1	0	0	0	0	87.7	0
COc1ccc(/C=C/C(=O)OCC(=O)c2cc(C)ccc2C)cc1	-	-	-	-	0	-
CCO[C@H]1OC(C(=O)NC2CC2)=C[C@@H](C)[C@@H]1CCCO	0	0	0	0	0	0
CCN(CC)C(=O)[C@H]1C[C@H](CC(=O)NCCN2CCOCC2)C(=O)N2CCc3c([nH]c4cc(-c5ccco5)ccc34)[C@]12C	-	-	-	-	0	-
Nc1c(C(=O)OCC2CCCO2)c2nc3ccccc3nc2n1C1CCCC1 (configuration not stated)	0	0	0	0	-	84.6
CN(C)S(=O)(=O)c1cccc(NC(=S)NNC(=O)c2cc3ccccc3cc2O)c1	-	-	-	-	0	-
Cc1cc(C)c[n+](CC(=O)c2ccc(C)c([N+](=O)[O-])c2)c1	-	0	0	-	0	-
O=C(/C=C/c1cccc([N+](=O)[O-])c1)OCC(=O)N1CCCCC1	-	-	-	-	0	-
CC(C)NC(=S)n1cc(C(=O)c2cc(Cl)cc(Cl)c2O)cn1	-	0	21	-	-	-
Cc1ccc(Cl)cc1N1CCN(C(=O)CCS(=O)(=O)c2ccc3c(c2)NC(=O)CO3)CC1	-	0	0	-	0	-
COc1ccccc1CN1CC(=O)N2CSC[C@H]2C1=O	-	0	0	-	0	-
NC(=O)CC(NC(=O)Cc1cccc2ccccc12)c1ccc(NCC2CC2)c([N+](=O)[O-])c1 (configuration not stated)	0	0	0	0	0	0
COc1ccc(S(=O)(=O)N2CCOCC2)cc1NC(=O)COC(=O)c1ccc([N+](=O)[O-])s1	-	-	-	-	0	-
c1ccc(-c2nnc(SCC3CCCO3)nc2-c2ccccc2)cc1 (configuration not stated)	0	0	26	0	0	0
O=c1cc(N2CCCC2)[nH]c(=O)n1-c1ccc(Cl)cc1	0	0	59	0	0	0
N=c1c(C(=O)NCc2ccco2)cc2c(=O)n3ccccc3nc2n1CC1CCCO1 (configuration not stated)	0	-	130	-	0	-
CCCn1nc(NC(=O)c2ccco2)c2cc3cc(C)ccc3nc21	0	0	79	0	0	82
